Myeloid diff MLP – compounds promoting myeloid differentiation; ER-HoxA9 myeloid progenitors, lysozyme-GFP differentiation, flow cytometry; actives 1% (n = 360,000); calls only at 10 µM; AID 624256;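 active = normalized GFP-positive differentiation at or above the plate's own cutoff, the solvent-only control mean plus 3 SD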;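 note: cells exposed to compound for four days before flow analysis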
Xi reactivation – X-chromosome reactivation activator; XiGFP mouse fibroblasts, % GFP-positive cells imaging, 3 d; cells co-treated with 5-aza-dC sensitizer; scaled so ellipticine positive control = 100%; activation, % at 7.58 µM; actives 0.055% (n = 360,000); AID 743238;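 active = mean normalized replicate activation at least 10% and every replicate at or above 10%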;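 note: 0% = median of on-plate neutral control wells and 100% = ellipticine 6 µM median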
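System: SV40-immortalized XiGFP fibroblast cells, line 68-5-11 / Incubation: 3-day compound exposure, then 15 min fixation at room temperature / Compound: single concentration per compound, delivered by pin transfer / Buffer or medium: DMEM plus 5-aza-dC sensitizer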
ABCB6 inh 2 – human ABCB6 transporter inhibition; Q9NP58; K562-ABCB6 porphyrin accumulation, flow cytometry, 1 h; active compounds read low; fluorescence ratio to DMSO, % at 10 µM; actives 0.19% (n = 360,000);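 active = fluorescence ratio to DMSO below 75%, the collection mean minus 3 SD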;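 note: signal is porphyrin accumulated inside mitochondria; 100% equals median channel fluorescence of DMSO control wells; lower ratio means ABCB6 inhibition with less porphyrin fluorescence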
Target sequence (Q9NP58 whole entry, looked up): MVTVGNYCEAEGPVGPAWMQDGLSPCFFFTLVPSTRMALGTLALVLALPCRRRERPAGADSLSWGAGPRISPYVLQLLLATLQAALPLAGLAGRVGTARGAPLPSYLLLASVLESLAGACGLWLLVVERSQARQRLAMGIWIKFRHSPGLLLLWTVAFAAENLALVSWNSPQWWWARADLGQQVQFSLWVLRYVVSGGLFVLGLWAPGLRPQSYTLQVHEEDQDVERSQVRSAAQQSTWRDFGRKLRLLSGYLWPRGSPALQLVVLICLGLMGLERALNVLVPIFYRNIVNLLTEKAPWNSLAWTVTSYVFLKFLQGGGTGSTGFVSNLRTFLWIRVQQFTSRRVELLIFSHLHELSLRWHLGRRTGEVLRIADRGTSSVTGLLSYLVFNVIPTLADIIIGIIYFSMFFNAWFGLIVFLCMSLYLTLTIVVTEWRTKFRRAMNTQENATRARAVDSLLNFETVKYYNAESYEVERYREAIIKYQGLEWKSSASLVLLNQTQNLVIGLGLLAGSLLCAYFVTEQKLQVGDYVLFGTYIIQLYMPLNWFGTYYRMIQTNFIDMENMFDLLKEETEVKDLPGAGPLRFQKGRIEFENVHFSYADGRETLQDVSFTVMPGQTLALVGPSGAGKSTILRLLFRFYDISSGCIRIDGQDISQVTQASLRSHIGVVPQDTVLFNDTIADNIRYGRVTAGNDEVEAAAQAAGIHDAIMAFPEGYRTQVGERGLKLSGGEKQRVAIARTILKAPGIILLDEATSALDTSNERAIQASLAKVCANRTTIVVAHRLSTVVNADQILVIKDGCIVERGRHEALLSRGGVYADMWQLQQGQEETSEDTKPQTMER
An asterisk follows results filed as active. This excerpt belongs to a sample that is enriched for hits.

O=C(CCSc1ccc(Cl)cc1)N1CCN(c2ccc(O)cc2)CC1 was read as Myeloid diff MLP active, Xi reactivation 0.0 and ABCB6 inh 2 97.0.
`CNC(=O)C[C@@H]1CC[C@H]2[C@@H](COC[C@@H](O)CN2Cc2ccc(C(F)(F)F)cc2)O1` gave Xi reactivation 0.1.
Screening Cc1ccc(-c2ccc([C@H]3[C@@H]4C=CCC[C@@]4(C)C(=O)N3Cc3ccccc3)c(F)c2)cc1 returned Myeloid diff MLP inactive, Xi reactivation 0.0 and ABCB6 inh 2 95.0.
`Cc1cccc(NC(=O)CCN2CCCCC2)c1` gave Myeloid diff MLP inactive, Xi reactivation 0.0 and ABCB6 inh 2 99.0.
`COc1ccc(CN2CCN(Cc3ccc4cc(F)ccc4n3)CC2CCO)c(C)c1C` (stereo not given) gave Myeloid diff MLP inactive, Xi reactivation 0.0 and ABCB6 inh 2 100.0.
`CCCn1c(=N)n(CC(=O)C(C)(C)C)c2ccccc21` gave Myeloid diff MLP inactive and ABCB6 inh 2 97.0.
For CN(C)NC(=O)C(NC(=O)c1ccccc1)C12CC3CC(CC(C3)C1)C2 (stereo not given) the results were Myeloid diff MLP active, Xi reactivation 0.1 and ABCB6 inh 2 99.0.
O=C(C[C@H]1C[C@@H]2c3cc(NC(=O)NC4CCCC4)ccc3O[C@@H]2[C@@H](CO)O1)NCc1cccnc1 was read as Xi reactivation -0.1.
Screening C[C@H]1CN([C@@H](C)CO)C(=O)c2cccc(NC(=O)c3cnccn3)c2O[C@@H]1CN(C)C(=O)Nc1ccc(C(F)(F)F)cc1 returned Xi reactivation -1.1.
`COc1cccc(-c2ccc3n(c2=O)C[C@@H]2[C@@H](CO)[C@H](C(=O)N4CCOCC4)N[C@H]32)c1` gave Xi reactivation 0.1.
`CCCC(=O)Nc1ccc2c(c1)C(=O)N(C)[C@@H]1CC[C@H](CC(=O)NCCc3ccncc3)O[C@H]1CO2` gave Xi reactivation 0.2.
For CC=Cc1ccc2n(c1=O)C[C@H]1[C@H](CO)[C@@H](C(=O)NCCc3cn(C)cn3)[C@@H]2N1C(=O)C1CCCC1 (mixture of isomers) the results were Xi reactivation 0.8.
For Cc1ccc(F)cc1NC(=O)CSc1nc(Nc2ccccc2)nc(N2CCOCC2)n1 the results were Myeloid diff MLP active, Xi reactivation -0.1 and ABCB6 inh 2 91.0.
O=C(Cn1ncc2c(=O)oc3ccccc3c21)N1CCCN(Cc2ccccc2F)C1 was read as Myeloid diff MLP active, Xi reactivation 0.0 and ABCB6 inh 2 78.0.
For Cc1cc(C)nc(NC(N)=NC2CCCCC2)n1 the results were Myeloid diff MLP active, Xi reactivation 0.3 and ABCB6 inh 2 97.0.
CC(=O)C(Cc1cnc(Cl)s1)(Cc1cnc(Cl)s1)C(C)=O was read as Myeloid diff MLP inactive and ABCB6 inh 2 105.0.
For Cc1ccccc1S(=O)(=O)N1[C@H](C#N)[C@@H](c2ccccc2)[C@@H]1CO the results were Xi reactivation -0.1.
`COc1ccc(-c2cc3ccccc3n2CC(O)Cn2nc(C)cc2C)cc1` (stereo not given) gave Myeloid diff MLP inactive and ABCB6 inh 2 106.0.
For C[C@H](CO)N1C[C@H](C)[C@@H](CN(C)Cc2ccc(C(=O)O)cc2)Oc2ccc(NC(=O)Cc3ccccc3)cc2CC1=O the results were Xi reactivation 0.3.
Screening COCC(=O)N1CC2(C1)CN(Cc1cccc(Cl)c1)[C@@H](CO)c1[nH]c3cc(OC)ccc3c12 returned Xi reactivation 0.0.
Screening O=C(NCCCN1CCOCC1)c1ccc(Sc2ccc(Br)cc2)c([N+](=O)[O-])c1 returned Myeloid diff MLP active, Xi reactivation 0.2 and ABCB6 inh 2 124.0.
For O=C1C=C(NCc2ccccc2)c2ccccc2C1=O the results were Myeloid diff MLP active, Xi reactivation 0.0 and ABCB6 inh 2 135.0.
Cc1cc(C(=O)C(C)OC(=O)c2ccc(NC(=O)CC#N)cc2)c(C)n1-c1ccccc1 (stereo not given) was read as Myeloid diff MLP active, Xi reactivation -0.1 and ABCB6 inh 2 93.0.
For Cc1cc(C(=O)O)c2ccccc2n1 the results were Myeloid diff MLP active and ABCB6 inh 2 110.0.
CCC(=O)OCCNc1cc(Sc2nc3ccccc3s2)c2nonc2c1[N+](=O)[O-] was read as Myeloid diff MLP inconclusive and ABCB6 inh 2 98.0.
O=C(CNc1cccc([N+](=O)[O-])c1)N/N=C/c1ccc([N+](=O)[O-])o1 was read as Myeloid diff MLP active, Xi reactivation 0.0 and ABCB6 inh 2 103.0.
CC1(C)OC2C(O1)[C@@H](CO)O[C@H]2n1cnc2c(N)ncnc21 (stereo not given in full) was read as Myeloid diff MLP inactive, Xi reactivation 0.0 and ABCB6 inh 2 101.0.
For C[C@@H]1CN([C@H](C)CO)C(=O)c2cccc(NS(=O)(=O)c3ccccc3)c2O[C@@H]1CN(C)CC1CC1 the results were Xi reactivation 0.0.
For COc1cccc(CN(C)C[C@@H]2OCc3cn(nn3)CCCC(=O)N([C@H](C)CO)C[C@H]2C)c1 the results were Xi reactivation -0.2.
Screening CO[C@H]1CN(C)C(=O)c2ccc(NC(=O)C3CC3)cc2OC[C@H](C)N(C(=O)NC(C)C)C[C@@H]1C returned Xi reactivation -0.2.
`O=C(C[C@@H]1C[C@@H]2c3cc(NC(=O)C4CCC4)ccc3O[C@@H]2[C@@H](CO)O1)NCCc1ccccc1` gave Xi reactivation 0.0.
O=C1CC(Cc2ccc(Cl)cc2)C(=O)N1c1ccccn1 (stereo not given) was read as Myeloid diff MLP inactive and ABCB6 inh 2 73.0*.
Screening C[C@@H]1CN([C@@H](C)CO)C(=O)Cc2cc(NC(=O)CCN3CCOCC3)ccc2O[C@H]1CN(C)Cc1ccc(C(=O)O)cc1 returned Xi reactivation 0.2.
Screening O=C(c1ccccc1F)N1C[C@H]2[C@@H](c3ccccc31)[C@@H](CO)N2C(=O)C1CCCC1 returned Xi reactivation 0.1.
For Cc1cc(C(=O)N/N=C/c2cc([N+](=O)[O-])ccc2O)c2ccccc2n1 the results were Myeloid diff MLP inactive and ABCB6 inh 2 99.0.
For CC(=O)Nc1c2c(nn1-c1ccccc1)CSC2 the results were Myeloid diff MLP inactive, Xi reactivation 0.1 and ABCB6 inh 2 105.0.
CCn1c(Cc2cccs2)nnc1SCC(=O)NC1CC1 was read as Myeloid diff MLP active, Xi reactivation 0.0 and ABCB6 inh 2 103.0.
`O=C(N[C@H]1CC[C@@H](CCNS(=O)(=O)Cc2ccccc2)O[C@H]1CO)c1cnccn1` gave Xi reactivation 0.5.
For COc1ccccc1CNC(=O)C[C@@H]1CC[C@H](NC(=O)CC2CC2)[C@H](CO)O1 the results were Xi reactivation -0.2.
`Clc1ccc2nnc(Cl)n2n1` gave Myeloid diff MLP active, Xi reactivation 0.0 and ABCB6 inh 2 90.0.

Source: PubChem
